In ChEMBL document CHEMBL1629635, “Effect of DNase and antibiotics on biofilm characteristics” (2009):
Values after ≈ are worked out from the molar mass of the structure shown. Active and inactive are the calls of the source. The calls are words filed in the database; no cut-off is given here.

How the values were obtained:
Acinetobacter baumannii [1] = test: Antimicrobial activity against Acinetobacter baumannii VT 126 by broth microdilution method; type: functional
Outline: (§1)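 MICs by broth microdilution following CLSI guidelines, in cation-adjusted Mueller-Hinton broth or Haemophilus test medium broth. Cultures were grown at 37°C without shaking.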

Haemophilus influenzae [2] = test: Antimicrobial activity against Haemophilus influenzae VT450-2006 by broth microdilution method; type: functional; outline: as §1
Klebsiella pneumoniae [3] = test: Antimicrobial activity against Klebsiella pneumoniae VT 1367 by broth microdilution method; type: functional; outline: as §1
Escherichia coli [4] = test: Antimicrobial activity against Escherichia coli ATCC 25922 by broth microdilution method; type: functional; outline: as §1
Pseudomonas aeruginosa [5] = test: Antimicrobial activity against Pseudomonas aeruginosa ATCC 27853 by broth microdilution method; type: functional; outline: as §1
Staphylococcus aureus [6] = test: Antimicrobial activity against Staphylococcus aureus ATCC 29213 by broth microdilution method; type: functional; outline: as §1
Streptococcus pyogenes [7] = test: Antimicrobial activity against Streptococcus pyogenes VT 59 by broth microdilution method; type: functional; outline: as §1
Acinetobacter baumannii [8] = test: Bactericidal activity against Acinetobacter baumannii VT 126 assessed as eradication of pre-formed biofilm at 1 to 10 times MIC after 24 hrs; type: functional, organism-based
Outline: (§2)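 Biofilms were grown 24 h at 37°C in 96-well plates from a 24-h broth culture (inoculum 7.53 ± 0.22 log10 CFU/ml). […] Read-out was crystal-violet biomass (OD570) and CFU by serial dilution plating.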

Haemophilus influenzae [9] = test: Bactericidal activity against Haemophilus influenzae VT450-2006 assessed as eradication of pre-formed biofilm at 1 to 10 times MIC after 24 hrs; type: functional, organism-based; outline: as §2
Klebsiella pneumoniae [10] = test: Bactericidal activity against Klebsiella pneumoniae VT 1367 assessed as eradication of pre-formed biofilm at 1 to 10 times MIC after 24 hrs; type: functional, organism-based; outline: as §2
Escherichia coli [11] = test: Bactericidal activity against Escherichia coli ATCC 25922 assessed as eradication of pre-formed biofilm at 1 to 10 times MIC after 24 hrs; type: functional, organism-based; outline: as §2
Pseudomonas aeruginosa [12] = test: Bactericidal activity against Pseudomonas aeruginosa ATCC 27853 assessed as eradication of pre-formed biofilm at 1 to 10 times MIC after 24 hrs; type: functional, organism-based; outline: as §2
Staphylococcus aureus [13] = test: Bactericidal activity against Staphylococcus aureus ATCC 29213 assessed as eradication of pre-formed biofilm at 1 to 10 times MIC after 24 hrs by serial dilution; type: functional, organism-based; outline: as §2
Streptococcus pyogenes [14] = test: Bactericidal activity against Streptococcus pyogenes VT 59 assessed as eradication of pre-formed biofilm at 1 to 10 times MIC after 24 hrs; type: functional, organism-based; outline: as §2
Acinetobacter baumannii [15] = test: Bactericidal activity against Acinetobacter baumannii VT 126 assessed as eradication of pre-formed biofilm at 50 times MIC after 24 hrs by serial dilution; type: functional
Outline: (§3)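 Preformed 24-h biofilms in 96-well plates got antibiotic at 50 times MIC, DNase I at 5 μg/ml, or both, for 24 h at 37°C. Wells were scraped into 1.0 ml of 0.15 M phosphate buffer pH 7.2, serially diluted and plated; result is log10 CFU/well. Mean ± SEM of three independent experiments, counts done in triplicate.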

Haemophilus influenzae [16] = test: Bactericidal activity against Haemophilus influenzae VT450-2006 assessed as eradication of pre-formed biofilm at 50 times MIC after 24 hrs by serial dilution; type: functional; outline: as §3
Klebsiella pneumoniae [17] = test: Bactericidal activity against Klebsiella pneumoniae VT 1367 assessed as eradication of pre-formed biofilm at 50 times MIC after 24 hrs by serial dilution; type: functional; outline: as §3
Escherichia coli [18] = test: Bactericidal activity against Escherichia coli ATCC 25922 assessed as eradication of pre-formed biofilm at 50 times MIC after 24 hrs by serial dilution; type: functional; outline: as §3
Pseudomonas aeruginosa [19] = test: Bactericidal activity against Pseudomonas aeruginosa ATCC 27853 assessed as eradication of pre-formed biofilm at 50 times MIC after 24 hrs by serial dilution; type: functional; outline: as §3
Staphylococcus aureus [20] = test: Bactericidal activity against Staphylococcus aureus ATCC 29213 assessed as eradication of pre-formed biofilm at 50 times MIC after 24 hrs by serial dilution; type: functional; outline: as §3
Streptococcus pyogenes [21] = test: Bactericidal activity against Streptococcus pyogenes VT 59 assessed as eradication of pre-formed biofilm at 50 times MIC after 24 hrs by serial dilution; type: functional; outline: as §3
Escherichia coli [22] = test: Bactericidal activity against Escherichia coli ATCC 25922 assessed as eradication of pre-formed biofilm at 50 times MIC after 24 hrs; type: functional
Outline: (§4)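 24-h, 37°C 96-well biofilms were washed three times with 0.15 M phosphate buffer pH 7.2. They were treated 24 h at 37°C with antibiotic at 50 times MIC, alone or with DNase I at 5 μg/ml, in medium. Biomass: 0.1% crystal violet for 30 min at room temperature, water washes, ethanol-acetone (80:20) solubilization, absorbance at 570 nm.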

Pseudomonas aeruginosa [23] = test: Bactericidal activity against Pseudomonas aeruginosa ATCC 27853 assessed as eradication of pre-formed biofilm at 50 times MIC after 24 hrs; type: functional; outline: as §4
Streptococcus pyogenes [24] = test: Bactericidal activity against Streptococcus pyogenes VT 59 assessed as eradication of pre-formed biofilm at 50 times MIC after 24 hrs; type: functional; outline: as §4
Staphylococcus aureus [25] = test: Bactericidal activity against Staphylococcus aureus ATCC 29213 assessed as eradication of pre-formed biofilm at 50 times MIC after 24 hrs; type: functional; outline: as §4
Acinetobacter baumannii [26] = test: Bactericidal activity against Acinetobacter baumannii VT 126 assessed as eradication of pre-formed biofilm at 50 times MIC after 24 hrs; type: functional; outline: as §4
Haemophilus influenzae [27] = test: Bactericidal activity against Haemophilus influenzae VT450-2006 assessed as eradication of pre-formed biofilm at 50 times MIC after 24 hrs; type: functional; outline: as §4
Klebsiella pneumoniae [28] = test: Bactericidal activity against Klebsiella pneumoniae VT 1367 assessed as eradication of pre-formed biofilm at 50 times MIC after 24 hrs; type: functional; outline: as §4

CC1(C)S[C@@H]2[C@H](NC(=O)[C@H](N)c3ccccc3)C(=O)N2[C@H]1C(=O)O [AMPICILLIN]
MIC (Acinetobacter baumannii [1]): 50 µg/mL (≈ 143 µM)
MIC (Haemophilus influenzae [2]): 0.5 µg/mL (≈ 1.43 µM)
MIC (Klebsiella pneumoniae [3]): 64 µg/mL (≈ 183 µM)
MIC (Escherichia coli [4]): 16 µg/mL (≈ 45.8 µM)
MIC (Pseudomonas aeruginosa [5]): 128 µg/mL (≈ 366 µM)
MIC (Staphylococcus aureus [6]): 0.025 µg/mL (≈ 0.0715 µM)
MIC (Streptococcus pyogenes [7]): 0.25 µg/mL (≈ 0.715 µM)
inhibition (Acinetobacter baumannii [8]): inactive
inhibition (Haemophilus influenzae [9]): inactive
inhibition (Klebsiella pneumoniae [10]): inactive
inhibition (Escherichia coli [11]): inactive
inhibition (Pseudomonas aeruginosa [12]): inactive
inhibition (Staphylococcus aureus [13]): inactive
inhibition (Streptococcus pyogenes [14]): inactive
log10cfu (Acinetobacter baumannii [15]): 8.29
log10cfu (Haemophilus influenzae [16]): 8.44
log10cfu (Klebsiella pneumoniae [17]): 8.33
log10cfu (Escherichia coli [18]): 8.55
log10cfu (Pseudomonas aeruginosa [19]): 8.62
log10cfu (Staphylococcus aureus [20]): 9.51
log10cfu (Streptococcus pyogenes [21]): 8.16
inhibition (INH) (Escherichia coli [22]): 10%
inhibition (INH) (Pseudomonas aeruginosa [23]): 10%

CC[C@H]1OC(=O)[C@H](C)[C@@H](O[C@H]2C[C@@](C)(OC)[C@@H](O)[C@H](C)O2)[C@H](C)[C@@H](O[C@@H]2O[C@H](C)C[C@H](N(C)C)[C@H]2O)[C@](C)(O)C[C@@H](C)CN(C)[C@H](C)[C@@H](O)[C@]1(C)O [AZITHROMYCIN]
MIC (Haemophilus influenzae [2]): 1 µg/mL (≈ 1.34 µM)
MIC (Staphylococcus aureus [6]): 0.3 µg/mL (≈ 0.401 µM)
MIC (Streptococcus pyogenes [7]): 0.25 µg/mL (≈ 0.334 µM)
inhibition (Acinetobacter baumannii [8]): inactive
inhibition (Haemophilus influenzae [9]): inactive
inhibition (Klebsiella pneumoniae [10]): inactive
inhibition (Escherichia coli [11]): inactive
inhibition (Pseudomonas aeruginosa [12]): inactive
inhibition (Staphylococcus aureus [13]): inactive
inhibition (Streptococcus pyogenes [14]): inactive
log10cfu (Haemophilus influenzae [16]): 8.14
log10cfu (Staphylococcus aureus [20]): 9.75
log10cfu (Streptococcus pyogenes [21]): 8.24
inhibition (INH) (Streptococcus pyogenes [24]): 20%

CO/N=C(\C(=O)N[C@@H]1C(=O)N2C(C(=O)O)=C(COC(C)=O)CS[C@H]12)c1csc(N)n1 [CEFOTAXIME]
MIC (Acinetobacter baumannii [1]): 1.5 µg/mL (≈ 3.29 µM)
MIC (Haemophilus influenzae [2]): 0.16 µg/mL (≈ 0.351 µM)
MIC (Klebsiella pneumoniae [3]): 0.06 µg/mL (≈ 0.132 µM)
MIC (Escherichia coli [4]): 1.5 µg/mL (≈ 3.29 µM)
MIC (Pseudomonas aeruginosa [5]): 64 µg/mL (≈ 141 µM)
MIC (Staphylococcus aureus [6]): 3.8 µg/mL (≈ 8.34 µM)
MIC (Streptococcus pyogenes [7]): 0.03 µg/mL (≈ 0.0659 µM)
inhibition (Acinetobacter baumannii [8]): inactive
inhibition (Haemophilus influenzae [9]): inactive
inhibition (Klebsiella pneumoniae [10]): inactive
inhibition (Escherichia coli [11]): inactive
inhibition (Pseudomonas aeruginosa [12]): inactive
inhibition (Staphylococcus aureus [13]): inactive
inhibition (Streptococcus pyogenes [14]): inactive
log10cfu (Acinetobacter baumannii [15]): 8.32
log10cfu (Haemophilus influenzae [16]): 8.45
log10cfu (Klebsiella pneumoniae [17]): 8.54
log10cfu (Escherichia coli [18]): 8.66
log10cfu (Pseudomonas aeruginosa [19]): 8.68
log10cfu (Staphylococcus aureus [20]): 9.67
log10cfu (Streptococcus pyogenes [21]): 8.2
inhibition (INH) (Escherichia coli [22]): 10%
inhibition (INH) (Pseudomonas aeruginosa [23]): 10%

C[C@H]1COc2c(N3CCN(C)CC3)c(F)cc3c(=O)c(C(=O)O)cn1c23.C[C@H]1COc2c(N3CCN(C)CC3)c(F)cc3c(=O)c(C(=O)O)cn1c23.O [LEVOFLOXACIN]
MIC (Acinetobacter baumannii [1]): 8 µg/mL
MIC (Haemophilus influenzae [2]): 0.07 µg/mL
MIC (Klebsiella pneumoniae [3]): 0.15 µg/mL
MIC (Escherichia coli [4]): 0.035 µg/mL
MIC (Pseudomonas aeruginosa [5]): 0.6 µg/mL
MIC (Staphylococcus aureus [6]): 0.3 µg/mL
MIC (Streptococcus pyogenes [7]): 0.5 µg/mL
inhibition (Acinetobacter baumannii [8]): inactive
inhibition (Haemophilus influenzae [9]): inactive
inhibition (Klebsiella pneumoniae [10]): inactive
inhibition (Escherichia coli [11]): inactive
inhibition (Pseudomonas aeruginosa [12]): inactive
inhibition (Staphylococcus aureus [13]): inactive
inhibition (Streptococcus pyogenes [14]): inactive
log10cfu (Acinetobacter baumannii [15]): 8.26
log10cfu (Haemophilus influenzae [16]): 8.25
log10cfu (Klebsiella pneumoniae [17]): 8.62
log10cfu (Escherichia coli [18]): 8.46
log10cfu (Pseudomonas aeruginosa [19]): 8.69
log10cfu (Staphylococcus aureus [20]): 7.39
log10cfu (Streptococcus pyogenes [21]): 6.39
inhibition (INH) (Staphylococcus aureus [25]): 10%
inhibition (INH) (Streptococcus pyogenes [24]): 10%
inhibition (INH) (Acinetobacter baumannii [26]): 10%
inhibition (INH) (Haemophilus influenzae [27]): 10%
inhibition (INH) (Klebsiella pneumoniae [28]): 10%
inhibition (INH) (Escherichia coli [22]): 10%
inhibition (INH) (Pseudomonas aeruginosa [23]): 10%

CO[C@H]1/C=C/O[C@@]2(C)Oc3c(C)c(O)c4c(O)c(c(/C=N/N5CCN(C)CC5)c(O)c4c3C2=O)NC(=O)/C(C)=C\C=C\[C@H](C)[C@H](O)[C@@H](C)[C@@H](O)[C@@H](C)[C@H](OC(C)=O)[C@@H]1C [RIFAMPIN]
MIC (Acinetobacter baumannii [1]): 8 µg/mL (≈ 9.72 µM)
MIC (Haemophilus influenzae [2]): 0.8 µg/mL (≈ 0.972 µM)
MIC (Klebsiella pneumoniae [3]): 16 µg/mL (≈ 19.4 µM)
MIC (Escherichia coli [4]): 8 µg/mL (≈ 9.72 µM)
MIC (Pseudomonas aeruginosa [5]): 16 µg/mL (≈ 19.4 µM)
MIC (Staphylococcus aureus [6]): 0.25 µg/mL (≈ 0.304 µM)
MIC (Streptococcus pyogenes [7]): 0.25 µg/mL (≈ 0.304 µM)
inhibition (Acinetobacter baumannii [8]): inactive
inhibition (Haemophilus influenzae [9]): inactive
inhibition (Klebsiella pneumoniae [10]): inactive
inhibition (Escherichia coli [11]): inactive
inhibition (Pseudomonas aeruginosa [12]): inactive
inhibition (Staphylococcus aureus [13]): inactive
inhibition (Streptococcus pyogenes [14]): inactive
log10cfu (Acinetobacter baumannii [15]): 8.15
log10cfu (Haemophilus influenzae [16]): 8.14
log10cfu (Klebsiella pneumoniae [17]): 8.5
log10cfu (Escherichia coli [18]): 8.58
log10cfu (Pseudomonas aeruginosa [19]): 8.56
log10cfu (Staphylococcus aureus [20]): 7.5
log10cfu (Streptococcus pyogenes [21]): 6.44
inhibition (INH) (Staphylococcus aureus [25]): 10%
inhibition (INH) (Streptococcus pyogenes [24]): 10%
inhibition (INH) (Acinetobacter baumannii [26]): 10%
inhibition (INH) (Haemophilus influenzae [27]): 10%
inhibition (INH) (Klebsiella pneumoniae [28]): 10%
inhibition (INH) (Escherichia coli [22]): 10%
inhibition (INH) (Pseudomonas aeruginosa [23]): 10%
